# From ChEMBL document CHEMBL4732185, “Synthesis, biological evaluation and structure-activity relationship of novel dichloroacetophenones targeting pyruvate dehydrogenase kinases with potent anticancer activity” (Eur J Med Chem, 2021)
# The source made the active and inactive calls. No cut-off for these calls is given here.
# What was measured:
# A-375 [1] = experiment: Induction of apoptosis in human A375 cells assessed as late apoptotic cells at 5 uM after 24 hrs by annexinV-FITC/propidium iodide staining based flow cytometric analysis (reference value: 0.63%); assay type: functional
# A-375 [2] = experiment: Induction of ROS generation in human A375 cells at 1 to 5 uM after 4 hrs by DCFH-DA staining based assay; assay type: functional, cell-based; conditions: dose 1-5 µM
# Method in brief: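 ROS assay. A375 cells loaded with diluted DCFH-DA for 45 min at 37 °C, washed three times with PBS, then treated with compound at 37 °C for 4 h. Fluorescence read on a microplate reader at Ex/Em 485/535 nm.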
# A-375 [3] = experiment: Induction of cell cycle arrest in human A375 cells assessed as accumulation at G2 phase at 1 uM after 24 hrs by propidium iodide staining based flow cytometric analysis (reference value: 10.02%); assay type: functional
# A-375 [4] = experiment: Inhibition of PDK in human A375 cells assessed as reduction in phosphorylation of PDC E1alpha at ser293 residues at 2.5 to 5 uM after 24 hrs by Western blot analysis; assay type: cell-based; conditions: dose 2.5-5 µM
# Method in brief: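 A375 cells in 6-well plates, treated 24 h. Lysed 15 min and spun 12000 rpm at 4 °C for 15 min. Protein equalized by BCA and denatured in SDS buffer at 100 °C for 8 min. Run on SDS-PAGE, transferred to nitrocellulose, blocked in 5% milk 2 h, primary antibody overnight, HRP anti-rabbit IgG 2 h, ECL detection.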
# MCF7 = experiment: Antiproliferative activity against human MCF7 cells assessed as growth inhibition after 72 hrs by MTT assay; assay type: functional, cell-based; conditions: Homo sapiens, MCF7, 72 h; read-out: IC50
# Method in brief: (§1)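 MTT viability assay. Cancer lines seeded at 3000–6000 cells/well and L02 at 7000 cells/well, cultured overnight, then exposed to a full dose range for 72 h. MTT (0.5 mg/mL) added for 4 h, supernatant removed, formazan dissolved in DMSO, absorbance read at 570 nm. IC50 taken as the mean of three independent experiments. Cells grown in DMEM + 10% FBS, 37 °C, 5% CO2.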
# A549 [5] = experiment: Antiproliferative activity against human A549 cells assessed as growth inhibition after 72 hrs by MTT assay; assay type: functional, cell-based; conditions: Homo sapiens, A549, 72 h; read-out: IC50; method in brief: as §1
# A-375 [6] = experiment: Induction of apoptosis in human A375 cells assessed as viable cells at 1 uM after 36 hrs by annexinV-FITC/propidium iodide staining based flow cytometric analysis (reference value: 94.15%); assay type: functional; conditions: read-out: Activity
# A-375 [7] = experiment: Induction of cell cycle arrest in human A375 cells assessed as accumulation at G2 phase at 2.5 uM after 24 hrs by propidium iodide staining based flow cytometric analysis (reference value: 10.02%); assay type: functional
# A-375 [8] = experiment: Induction of cell cycle arrest in human A375 cells assessed as accumulation at G2 phase at 5 uM after 24 hrs by propidium iodide staining based flow cytometric analysis (reference value: 10.02%); assay type: functional
# A-375 [9] = experiment: Induction of apoptosis in human A375 cells assessed as necrotic cells at 5 uM after 36 hrs by annexinV-FITC/propidium iodide staining based flow cytometric analysis (reference value: 1.63%); assay type: functional
# Homo sapiens = organism: Homo sapiens; experiment: Inhibition of PDK (unknown origin) using RYHGHSMSDP as substrate at 1 uM after 30 mins by Kinase-Glo luminescent assay
# HCT-116 = experiment: Antiproliferative activity against human HCT-116 cells assessed as growth inhibition after 72 hrs by MTT assay; assay type: functional, cell-based; conditions: Homo sapiens, HCT-116, 72 h; read-out: IC50; method in brief: as §1
# A-375 [10] = experiment: Antiproliferative activity against human A375 cells assessed as growth inhibition after 72 hrs by MTT assay; assay type: functional, cell-based; conditions: Homo sapiens, A-375, 72 h; read-out: IC50; method in brief: as §1
# A-375 [11] = experiment: Induction of apoptosis in human A375 cells assessed as late apoptotic cells at 2.5 uM after 36 hrs by annexinV-FITC/propidium iodide staining based flow cytometric analysis (reference value: 1.02%); assay type: functional
# [12] = molecular target: [Pyruvate dehydrogenase (acetyl-transferring)] kinase isozyme 3, mitochondrial (Homo sapiens, UniProt Q15120); experiment: Binding affinity to PDK3 (unknown origin) by isothermal titration calorimetry
# [Pyruvate dehydrogenase (acetyl-transferring)] kinase isozyme 3, mitochondrial, sequence (Q15120 whole entry): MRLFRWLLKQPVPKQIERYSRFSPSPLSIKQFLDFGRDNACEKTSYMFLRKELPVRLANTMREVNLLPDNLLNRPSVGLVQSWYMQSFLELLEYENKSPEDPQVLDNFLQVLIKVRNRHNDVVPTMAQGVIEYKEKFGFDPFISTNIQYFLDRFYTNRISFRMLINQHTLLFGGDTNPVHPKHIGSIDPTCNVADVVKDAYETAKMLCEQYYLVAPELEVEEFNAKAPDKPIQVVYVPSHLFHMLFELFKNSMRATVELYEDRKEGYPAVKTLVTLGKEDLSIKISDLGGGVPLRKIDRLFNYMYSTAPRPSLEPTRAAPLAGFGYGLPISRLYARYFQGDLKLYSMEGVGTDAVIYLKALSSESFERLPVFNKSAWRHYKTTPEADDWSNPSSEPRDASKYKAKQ
# Method in brief: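 Isothermal titration calorimetry at 25 °C. Compound dissolved in DMSO, diluted to 100 µM in buffer and placed in the titration syringe; 250 µL of PDK protein solution in the reaction cell. Titrant added in 2.5 µL increments per injection.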
# A-375 [13] = experiment: Induction of apoptosis in human A375 cells assessed as early apoptotic cells at 5 uM after 36 hrs by annexinV-FITC/propidium iodide staining based flow cytometric analysis (reference value: 3.2%); assay type: functional
# A-375 [14] = experiment: Induction of apoptosis in human A375 cells assessed as early apoptotic cells at 5 uM after 24 hrs by annexinV-FITC/propidium iodide staining based flow cytometric analysis (reference value: 0.87%); assay type: functional
# A549 [15] = experiment: Antiproliferative activity against human A549 cells assessed as growth inhibition at 1 uM after 72 hrs by MTT assay relative to control; assay type: functional; conditions: read-out: GI
# Method in brief: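 Single-concentration MTT screen on MCF-7 and A549 cells grown in DMEM + 10% FBS. Cells at 3000–6000/well, cultured overnight, then given compound in buffer with 1% DMSO for 72 h. MTT (0.5 mg/mL) added for 4 h, formazan dissolved in DMSO, A570 read. Percent inhibition reported as the average ± S.D. of three independent measurements.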
# A-375 [16] = experiment: Induction of cell cycle arrest in human A375 cells assessed as accumulation at G1 phase at 1 uM after 24 hrs by propidium iodide staining based flow cytometric analysis (reference value: 52.65%); assay type: functional
# A-375 [17] = experiment: Induction of apoptosis in human A375 cells assessed as viable cells at 5 uM after 36 hrs by annexinV-FITC/propidium iodide staining based flow cytometric analysis (reference value: 94.15%); assay type: functional; conditions: read-out: Activity
# A-375 [18] = experiment: Induction of apoptosis in human A375 cells assessed as viable cells at 5 uM after 24 hrs by annexinV-FITC/propidium iodide staining based flow cytometric analysis (Rvb= 97.94%); assay type: functional; conditions: read-out: Activity
# A-375 [19] = experiment: Induction of apoptosis in human A375 cells assessed as necrotic cells at 2.5 uM after 36 hrs by annexinV-FITC/propidium iodide staining based flow cytometric analysis (reference value: 1.63%); assay type: functional
# PC-3 = experiment: Antiproliferative activity against human PC3 cells assessed as growth inhibition after 72 hrs by MTT assay; assay type: functional, cell-based; conditions: Homo sapiens, PC-3, 72 h; read-out: IC50; method in brief: as §1
# A-375 [20] = experiment: Induction of cell cycle arrest in human A375 cells assessed as accumulation at S phase at 5 uM after 24 hrs by propidium iodide staining based flow cytometric analysis (reference value: 37.33%); assay type: functional
# A-375 [21] = experiment: Induction of apoptosis in human A375 cells assessed as early apoptotic cells at 5 uM after 12 hrs by annexinV-FITC/propidium iodide staining based flow cytometric analysis (reference value: 0.87%); assay type: functional
# A-375 [22] = experiment: Antitumour activity against human A375 cells xenografted with mouse assessed as tumour growth inhibition at 5 mg/kg, im administered once per three days for 21 days; assay type: functional, organism-based; conditions: time 21.0 day
# Method in brief: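 Xenograft model. A375 cells harvested at 80% confluence with trypsin/EDTA, resuspended in serum-free DMEM and injected subcutaneously into the right flank of mice. Once tumours were visible (about 7 days), mice were randomised to vehicle or 5 mg/kg groups, n = 4, dosed by intramuscular injection once every three days. Tumour growth and body weight followed; tumours harvested and weighed at 21 days.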
smiles,measurement,setting,value
CC(C)(CO)c1ccc(Nc2ccc(C(=O)C(Cl)Cl)cc2[N+](=O)[O-])cc1,Activity,A-375 [1],19.11%
same,Activity,A-375 [2],Active
same,Activity,A-375 [3],9.64%
same,inhibition,A-375 [4],Active
same,IC50,MCF7,2.4 µM
same,IC50,A549 [5],3.2 µM
same,viability at 1 µM,A-375 [6],81.9%
same,Activity,A-375 [7],8.5%
same,Activity,A-375 [8],5.71%
same,Activity,A-375 [9],4.21%
same,inhibition,Homo sapiens,98.7%
same,IC50,HCT-116,2.1 µM
same,IC50,A-375 [10],1.1 µM
same,Activity,A-375 [11],22.3%
same,Kd,[12],7.8 µM
same,Activity,A-375 [13],6.52%
same,Activity,A-375 [14],6.47%
same,inhibition of growth at 1 µM,A549 [15],29.4%
same,Activity,A-375 [16],55.72%
same,viability at 5 µM,A-375 [17],44.5%
same,viability at 5 µM,A-375 [18],70.9%
same,Activity,A-375 [19],3.17%
same,IC50,PC-3,3.8 µM
same,Activity,A-375 [20],27.43%
same,Activity,A-375 [21],8.7%
same,Activity,A-375 [22],Active
